≈ marks a conversion by molar mass, not a printed value. Non-standard residues stand in square brackets, D forms with d. Residues, ends and D or L forms follow the SMILES beside them. *: point of attachment. FITC = O=C1OC2(c3ccc(O)cc3Oc3cc(O)ccc32)c2ccc(NC(=S)*)cc21; Pra = C#CC[C@H](N)C(=O)O; βAla = NCCC(=O)O
Test: Dynamic light scattering
Format: physicochemical
Conditions: PBS with 1% DMSO
Method in brief: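 Salicylaldehyde-tagged peptide and its alkyne precursor were dissolved in DMSO at several concentrations, then diluted 1:100 into PBS. Final samples were 5 µM, 125 nM and 10 nM in PBS (+1% DMSO). Aggregation was assessed by dynamic light scattering.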

**Q.** With C#CC[C@H](NC(=O)[C@H](Cc1ccccc1)NC(=O)CCNC(=S)Nc1ccc2c(c1)C(=O)OC21c2ccc(O)cc2Oc2cc(O)ccc21)C(=O)N[C@@H](C)C(=O)N[C@@H](CC(C)C)C(=O)N[C@@H](CC(=O)O)C(=O)N[C@@H](Cc1c[nH]c2ccccc12)C(=O)N[C@@H](CO)C(=O)N[C@@H](Cc1c[nH]c2ccccc12)C(=O)N[C@@H](CC(C)C)C(=O)N[C@@H](CCC(N)=O)C(=O)N[C@H](C(=O)N[C@@H](CCC(=O)O)C(N)=O)[C@@H](C)O [Compound 6] ({FITC-βAla}-F[Pra]ALDWSWLQTE-NH2) as the compound, how does the solubility kinetic read?
**A.** 0.125 µM (≈ 0.244 µg/mL)

— article PMC12694607 (RSC Chemical Biology, 2025)
